Data taken from ChEMBL document CHEMBL3272070, “Cycloalkanoindoles. 1. Syntheses and antiinflammatory actions of some acidic tetrahydrocarbazoles, cyclopentindoles, and cycloheptindoles” (J Med Chem, 1976).
Activity calls are given as the source filed them. No cut-off for these calls is given here.

What was measured:
[1] = test system: Rattus norvegicus; assay: Chronic antiinflammatory activity against adjuvant-induced arthritis in po dosed rat assessed as decrease in volume of paw administered for 9 days starting 14 days after adjuvant injection and continued until day 22 by therapeutic test; assay type: functional
How it was run: (§1)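 Adjuvant arthritis was induced in groups of six rats by injecting Mycobacterium butyricum in mineral oil into the left hind foot pad. Oral dosing ran from day 14 to day 22 (nine doses). Injected-paw volume was measured by mercury displacement, and a decrease of ≥0.5 ml counted as a therapeutic effect. ED50 was derived by probit analysis of responder counts. The maximum screening dose was 100 mg/kg.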

[2] = test system: Rattus norvegicus; assay: Acute antiinflammatory activity in po dosed rat assessed as inhibition of carrageenan-induced paw edema; assay type: functional
[3] = test system: Rattus norvegicus; assay: Chronic antiinflammatory activity against adjuvant-induced arthritis in rat assessed as decrease in volume of paw at 25 mg/kg, po administered for 9 days starting 14 days after adjuvant injection and continued until day 22 by therapeutic test; assay type: functional, organism-based; set-up: dose 25 mg/kg; how it was run: as §1
[4] = test system: Rattus norvegicus; assay: Chronic antiinflammatory activity against adjuvant-induced arthritis in rat assessed as decrease in volume of paw at 10 mg/kg, po administered for 9 days starting 14 days after adjuvant injection and continued until day 22 by therapeutic test; assay type: functional, organism-based; set-up: dose 10 mg/kg; how it was run: as §1
[5] = test system: Rattus norvegicus; assay: Ulcerogenicity in po dosed 24-hrs starved Charles-River rat assessed as lesions on stomach administered as single dose measured after 18 hrs; assay type: toxicity, organism-based; conditions: in vivo
How it was run: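 Male Charles River rats were starved 24 h and given a single oral dose. After 18 h they were killed by ether inhalation and their stomachs examined for lesions (erosion or ulcer). UD50, the dose producing lesions in 50% of rats, was derived by probit analysis.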

[6] = test system: Rattus norvegicus; assay: Chronic antiinflammatory activity against adjuvant-induced arthritis in rat assessed as decrease in volume of paw at 100 mg/kg, po administered for 9 days starting 14 days after adjuvant injection and continued until day 22 by therapeutic test; assay type: functional, organism-based; set-up: dose 100 mg/kg; how it was run: as §1
[7] = species on record: Rattus norvegicus; assay: Ratio of ED50 for ulcerogenicity in 24-hrs starved Charles-River rat to ED50 for chronic antiinflammatory activity against adjuvant-induced arthritis in rat
How it was run: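 Ratio of ulcerogenic UD50 to therapeutic ED50. UD50: single oral dose in 24 h-starved male Charles River rats, stomach lesions scored at 18 h. Therapeutic ED50: adjuvant-arthritic rats dosed orally days 14–22, with a ≥0.5 ml decrease in paw volume as the response. Both values were derived by probit analysis.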

[8] = test system: Rattus norvegicus; assay: Ratio of ED50 for acute antiinflammatory activity against carrageenan-induced paw edema in rat to ED50 for chronic antiinflammatory activity against adjuvant-induced arthritis in rat

Compound: O=C(O)C1CCc2c([nH]c3ccc(Cl)cc23)C1 (stereo not drawn)
- ED50 [1]: 21.3 mg/kg
- ED50 [2]: 10.2 mg/kg

Compound: CCC1(CC(=O)O)CCCc2c1[nH]c1ccc(OC)cc21 (stereo not drawn)
- Activity [3]: inactive

Compound: CCc1cccc2c3c([nH]c12)C(C)(CC(=O)O)CCCC3 (stereo not drawn)
- Activity [4]: inactive

Compound: CCCCC1C(=O)N(c2ccccc2)N(c2ccccc2)C1=O [PHENYLBUTAZONE]
- ED50 [1]: 5.4 mg/kg
- ED50 [5]: 100 mg/kg

Compound: CCCC1(CC(=O)O)CCCc2c1[nH]c1ccccc21 (stereo not drawn)
- ED50 [1]: 20 mg/kg

Compound: CCc1cccc2c3c([nH]c12)C(CC)(CC(=O)O)CCCC3 (stereo not drawn)
- ED50 [1]: > 50 mg/kg

Compound: CCc1cccc2c3c([nH]c12)C(C)(CC(=O)O)CC3 (stereo not drawn)
- ED50 [1]: > 50 mg/kg

Compound: CC1(CC(=O)O)CCCc2c1[nH]c1ccccc21 (stereo not drawn)
- Activity [6]: inactive

Compound: COc1ccc2c(c1)c(CC(=O)O)c(C)n2C(=O)c1ccc(Cl)cc1 [INDOMETHACIN]
- ED50 [1]: 0.2 mg/kg

Compound: CCC1(CC(=O)O)CCc2c1[nH]c1ccccc21 (stereo not drawn)
- ED50 [1]: 100 mg/kg

Compound: CCc1cccc2c3c([nH]c12)C(CC)(CC(=O)O)CC3 (stereo not drawn)
- ED50 [1]: 6.2 mg/kg

Compound: CCCCc1cccc2c3c([nH]c12)C(CC)(CC(=O)O)CCC3 (stereo not drawn)
- ED50 [1]: 4.2 mg/kg

Compound: O=C(O)C1CCc2c([nH]c3ccccc23)C1 (stereo not drawn)
- Activity [6]: inactive

Compound: COc1ccc2cc([C@H](C)C(=O)O)ccc2c1 [NAPROXEN]
- ED50 [1]: 2.1 mg/kg
- ED50 [5]: 28 mg/kg
- Ratio ED50 [7]: 13

Compound: CCCc1cccc2c3c([nH]c12)C(CC)(CC(=O)O)CCC3 (stereo not drawn)
- ED50 [1]: 1.1 mg/kg
- ED50 [2]: 10.5 mg/kg
- ED50 [5]: 24 mg/kg
- Ratio ED50 [7]: 24
- Ratio [8]: 10

Compound: CCc1cccc2c3c([nH]c12)C(CC)(CC(=O)O)CCC3 (stereo not drawn)
- ED50 [1]: 1.9 mg/kg

Compound: CCC1(CC(=O)O)CCCc2c1[nH]c1ccccc21 (stereo not drawn)
- ED50 [1]: 3.3 mg/kg

Compound: CCc1cccc2c3c([nH]c12)C(CC)(CC(=O)O)OCC3 (stereo not drawn) [ETODOLAC]
- ED50 [1]: 0.7 mg/kg
- ED50 [2]: 10.2 mg/kg
- ED50 [5]: 60 mg/kg
- Ratio ED50 [7]: 85

Compound: COc1ccc2[nH]c3c(c2c1)CCC(C(=O)O)C3 (stereo not drawn)
- ED50 [1]: 20 mg/kg
- ED50 [2]: 12.7 mg/kg

Compound: CCC1(CC(=O)O)CCCc2c1[nH]c1c(C(C)C)cccc21 (stereo not drawn)
- ED50 [1]: 5.4 mg/kg

Compound: CCCC1(CC(=O)O)OCCc2c1[nH]c1ccccc21 (stereo not drawn) [PRODOLIC ACID]
- ED50 [1]: 9 mg/kg
- ED50 [2]: 89.9 mg/kg
- ED50 [5]: 678 mg/kg
- Ratio ED50 [7]: 75

Compound: CC1(CC(=O)O)CCc2c1[nH]c1ccccc21 (stereo not drawn)
- Activity [3]: inactive

Compound: O=C(O)CC1CCCc2c1[nH]c1ccccc21 (stereo not drawn)
- Activity [6]: inactive
